Reference: ChEMBL document CHEMBL1131382, “Structure-activity relationship of new growth inhibitors of Trypanosoma cruzi” (J Med Chem, 1998)
Values belong to the compound of their own block, whether it stands above or below them.

Columns and labels:
Trypanosoma cruzi [1] = assay: Concentration required to inhibit proliferation of the epimastigote form of Trypanosoma cruzi; format: functional, organism-based
Method in brief: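 T. cruzi epimastigotes (Y strain) at 28 °C in brain–heart infusion (37 g/L) with hemin (20 mg/L) and 10% newborn calf serum; inoculum (2–3) × 10⁶ cells/mL, 1 mL. Drugs at 1, 10, 50 and 100 μg/mL, each in quadruplicate, with a drug-free control. Growth read as absorbance at 600 nm; percent inhibition from the change in absorbance of drug-treated versus control cultures between start and end.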

Trypanosoma cruzi [2] = assay: Growth inhibition of the intracellular Trypanosoma cruzi was measured by counting no. of parasites per 100 myoblasts (T. cruzi ) after 48 hr (absence of compound); format: functional
Trypanosoma cruzi [3] = assay: Growth inhibition of the intracellular Trypanosoma cruzi was measured by no. of parasites per 100 myoblasts (T. cruzi ) after 72 hr at the concentration of 1.0 (ug/mL); format: functional
Trypanosoma cruzi [4] = assay: Growth inhibition of the intracellular Trypanosoma cruzi was measured by no. of parasites per 100 myoblasts (T. cruzi ) after 72 hr (absence of compound); format: functional
Trypanosoma cruzi [5] = assay: Growth inhibition of the intracellular Trypanosoma cruzi was measured by counting no. of parasites per 100 myoblasts (T. cruzi ) after 24 h (absence of compound); format: functional
Trypanosoma cruzi [6] = assay: Growth inhibition of the intracellular Trypanosoma cruzi was measured by counting percentage of myoblasts with Trypanosoma cruzi parasite after 48 hr at the concentration of 1.0 (ug/mL); format: functional
Trypanosoma cruzi [7] = assay: Growth inhibition of the intracellular Trypanosoma cruzi was measured by counting percentage of myoblasts with Trypanosoma cruzi parasite after 48 hr (absence of compound); format: functional
Trypanosoma cruzi [8] = assay: Growth inhibition of the intracellular Trypanosoma cruzi was measured by counting percentage of myoblasts with Trypanosoma cruzi parasite after 72 hr at the concentration of 1.0 (ug/mL); format: functional
Trypanosoma cruzi [9] = assay: Growth inhibition of the intracellular Trypanosoma cruzi was measured by counting percentage of myoblasts with Trypanosoma cruzi parasite after 72 hr (absence of compound); format: functional
Trypanosoma cruzi [10] = assay: Growth inhibition of the intracellular Trypanosoma cruzi was measured by no. of parasites per 100 myoblasts (T. cruzi ) after 48 hr at the concentration of 1.0 (ug/mL); format: functional
Trypanosoma cruzi [11] = assay: Growth inhibition of the intracellular Trypanosoma cruzi was measured by counting percentage of myoblasts with Trypanosoma cruzi parasite after 24 hr (absence of compound); format: functional
Trypanosoma cruzi [12] = assay: Growth inhibition of the intracellular Trypanosoma cruzi was measured by counting percentage of myoblasts with Trypanosoma cruzi parasite after time gap of 48 hr at the concentration of 1.0 ug/mL; format: functional
Trypanosoma cruzi [13] = assay: Growth inhibition of the intracellular Trypanosoma cruzi was measured by counting percentage of myoblasts with Trypanosoma cruzi parasite after time gap of 48 hr at the concentration of 2.5 ug/mL; format: functional
Trypanosoma cruzi [14] = assay: Growth inhibition of the intracellular Trypanosoma cruzi was measured by counting percentage of myoblasts with Trypanosoma cruzi parasite after time gap of 48 hr at the concentration of 5.0 ug/mL; format: functional
Trypanosoma cruzi [15] = assay: Growth inhibition of the intracellular Trypanosoma cruzi was measured by counting percentage of myoblasts with Trypanosoma cruzi parasite after time gap of 48 hr (with out compound); format: functional
Trypanosoma cruzi [16] = assay: Growth inhibition of the intracellular Trypanosoma cruzi was measured by counting percentage of myoblasts with Trypanosoma cruzi parasite after time gap of 72 hr at the concentration of 1.0 ug/mL; format: functional
Trypanosoma cruzi [17] = assay: Growth inhibition of the intracellular Trypanosoma cruzi was measured by counting percentage of myoblasts with Trypanosoma cruzi parasite after time gap of 72 hr at the concentration of 2.5 ug/mL; format: functional
Trypanosoma cruzi [18] = assay: Growth inhibition of the intracellular Trypanosoma cruzi was measured by counting percentage of myoblasts with Trypanosoma cruzi parasite after time gap of 72 hr at the concentration of 5.0 ug/mL; format: functional
Trypanosoma cruzi [19] = assay: Growth inhibition of the intracellular Trypanosoma cruzi was measured by counting percentage of myoblasts with Trypanosoma cruzi parasite after time gap of 72h( absence of compound); format: functional
Trypanosoma cruzi [20] = assay: Growth inhibition of the intracellular Trypanosoma cruzi was measured by no. of parasites per 100 myoblasts (T. cruzi ) after 48 hr at the concentration of 0.1 (ug/mL); format: functional
Trypanosoma cruzi [21] = assay: Growth inhibition of the intracellular Trypanosoma cruzi was measured by no. of parasites per 100 myoblasts (T. cruzi ) after 48 hr at the concentration of 0.5 (ug/mL); format: functional
Trypanosoma cruzi [22] = assay: Growth inhibition of the intracellular Trypanosoma cruzi was measured by no. of parasites per 100 myoblasts (T. cruzi ) after 72 hr at the concentration of 0.1 (ug/mL); format: functional
Trypanosoma cruzi [23] = assay: Growth inhibition of the intracellular Trypanosoma cruzi was measured by no. of parasites per 100 myoblasts (T. cruzi ) after 72 hr at the concentration of 0.5 (ug/mL); format: functional
Trypanosoma cruzi [24] = assay: Growth inhibition of the intracellular Trypanosoma cruzi was measured by no. of parasites per 100 myoblasts (T. cruzi ) after time gap of 24 hr (with out compound); format: functional
Trypanosoma cruzi [25] = assay: Growth inhibition of the intracellular Trypanosoma cruzi was measured by no. of parasites per 100 myoblasts (T. cruzi ) after time gap of 48 hr at the concentration of 1.0 ug/mL; format: functional
Trypanosoma cruzi [26] = assay: Growth inhibition of the intracellular Trypanosoma cruzi was measured by no. of parasites per 100 myoblasts (T. cruzi ) after time gap of 48 hr at the concentration of 2.5 ug/mL; format: functional
Trypanosoma cruzi [27] = assay: Growth inhibition of the intracellular Trypanosoma cruzi was measured by counting percentage of myoblasts with Trypanosoma cruzi parasite after 72 hr at the concentration of 0.1 (ug/mL); format: functional
Trypanosoma cruzi [28] = assay: Growth inhibition of the intracellular Trypanosoma cruzi was measured by counting percentage of myoblasts with Trypanosoma cruzi parasite after 72 hr at the concentration of 0.5 (ug/mL); format: functional
Trypanosoma cruzi [29] = assay: Growth inhibition of the intracellular Trypanosoma cruzi was measured by counting percentage of myoblasts with Trypanosoma cruzi parasite after time gap of 24 hr (with out compound); format: functional
Trypanosoma cruzi [30] = assay: Growth inhibition of the intracellular Trypanosoma cruzi was measured by no. of parasites per 100 myoblasts (T. cruzi ) after time gap of 48 hr at the concentration of 5.0 ug/mL; format: functional
Trypanosoma cruzi [31] = assay: Growth inhibition of the intracellular Trypanosoma cruzi was measured by no. of parasites per 100 myoblasts (T. cruzi ) after time gap of 48 hr (with out compound); format: functional
Trypanosoma cruzi [32] = assay: Growth inhibition of the intracellular Trypanosoma cruzi was measured by counting percentage of myoblasts with Trypanosoma cruzi parasite after 48 hr at the concentration of 0.1 (ug/mL); format: functional
Trypanosoma cruzi [33] = assay: Growth inhibition of the intracellular Trypanosoma cruzi was measured by no. of parasites per 100 myoblasts (T. cruzi ) after time gap of 72 hr (absence of compound); format: functional
Trypanosoma cruzi [34] = assay: Growth inhibition of the intracellular Trypanosoma cruzi was measured by no. of parasites per 100 myoblasts (T. cruzi ) after time gap of 72 hr at the concentration of 1.0 ug/mL; format: functional
Trypanosoma cruzi [35] = assay: Growth inhibition of the intracellular Trypanosoma cruzi was measured by no. of parasites per 100 myoblasts (T. cruzi ) after time gap of 72 hr at the concentration of 2.5 ug/mL; format: functional
Trypanosoma cruzi [36] = assay: Growth inhibition of the intracellular Trypanosoma cruzi was measured by no. of parasites per 100 myoblasts (T. cruzi ) after time gap of 72 hr at the concentration of 5.0 ug/mL; format: functional
Trypanosoma cruzi [37] = assay: Growth inhibition of the intracellular Trypanosoma cruzi was measured by counting percentage of myoblasts with Trypanosoma cruzi parasite after 48 hr at the concentration of 0.5 (ug/mL); format: functional

SMILES: CCOC(=S)SCCOc1ccc(Oc2ccccc2)cc1
IC50 (Trypanosoma cruzi [1]): 41.9 µM

SMILES: C=CCOc1ccc(Oc2ccc(Br)cc2)cc1
IC50 (Trypanosoma cruzi [1]): > 250 µM

SMILES: CCNC(=O)SCCOc1ccc(Oc2ccccc2)cc1
IC50 (Trypanosoma cruzi [1]): 17 µM

SMILES: N#CSCCOc1ccc(OCc2ccccc2)cc1
IC50 (Trypanosoma cruzi [1]): 8.1 µM

SMILES: C=CCOc1ccc(Oc2ccccc2)cc1[N+](=O)[O-]
IC50 (Trypanosoma cruzi [1]): 185 µM

SMILES: CCSC(=O)OC/C=C(\C)CCC=C(C)C
IC50 (Trypanosoma cruzi [1]): 298 µM

SMILES: C=CCOc1ccc(Oc2ccccc2)cc1NC(C)=O
IC50 (Trypanosoma cruzi [1]): 97 µM

SMILES: N#CSCCOc1ccc(Cc2ccccc2)cc1
IC50 (Trypanosoma cruzi [1]): 13.4 µM

SMILES: c1ccc(Cc2ccc(OCCOC3CCCCO3)cc2)cc1 (stereo not given)
IC50 (Trypanosoma cruzi [1]): 282 µM

SMILES: Brc1cc(Oc2ccccc2)ccc1OCCOC1CCCCO1 (stereo not given)
IC50 (Trypanosoma cruzi [1]): 67 µM

SMILES: c1ccc(Oc2ccc(OCC3CS3)cc2)cc1 (stereo not given)
IC50 (Trypanosoma cruzi [1]): 3.9 µM

SMILES: C/C=C/Oc1ccc(Oc2ccccc2)cc1
IC50 (Trypanosoma cruzi [1]): > 440 µM

SMILES: CC(C)COC(=O)SCCOc1ccc(Oc2ccccc2)cc1
IC50 (Trypanosoma cruzi [1]): 19.1 µM

SMILES: C=CCOc1ccc(Oc2ccc(C(C)=O)cc2)cc1
IC50 (Trypanosoma cruzi [1]): 300 µM

SMILES: CCSC(=O)SCCOc1ccc(Oc2ccccc2)cc1
IC50 (Trypanosoma cruzi [1]): 37.7 µM

SMILES: CC1CS(=O)(=O)CCN1/N=C/c1ccc([N+](=O)[O-])o1 (stereo not given) [NIFURTIMOX]
R (Trypanosoma cruzi [2]): 155%
R (Trypanosoma cruzi [3]): 70.5%
R (Trypanosoma cruzi [4]): 321%
R (Trypanosoma cruzi [5]): 80.25%
Myoblasts with parasites (Trypanosoma cruzi [6]): 14%
Myoblasts with parasites (Trypanosoma cruzi [7]): 16.25%
Myoblasts with parasites (Trypanosoma cruzi [8]): 12.5%
Myoblasts with parasites (Trypanosoma cruzi [9]): 20%
R (Trypanosoma cruzi [10]): 64.5%
Myoblasts with parasites (Trypanosoma cruzi [11]): 34.5%
IC50 (Trypanosoma cruzi [1]): 8.6 µM

SMILES: C=CCOc1ccc(Oc2ccccc2)cc1Cl
IC50 (Trypanosoma cruzi [1]): > 250 µM

SMILES: C=CCOc1ccc(Oc2ccccc2)cc1Br
IC50 (Trypanosoma cruzi [1]): 182 µM

SMILES: C=CCOc1ccc(Oc2ccc(C(=O)c3ccccc3)cc2)cc1
IC50 (Trypanosoma cruzi [1]): > 330 µM

SMILES: CCSC(=O)OC/C=C(\C)CCC1OC1(C)C (stereo not given)
IC50 (Trypanosoma cruzi [1]): > 380 µM

SMILES: N#CSCCOc1ccc(Oc2ccccc2)cc1
R (Trypanosoma cruzi [2]): 239.5%
Myoblasts with parasites (Trypanosoma cruzi [12]): 20.5%
Myoblasts with parasites (Trypanosoma cruzi [13]): 20.3%
Myoblasts with parasites (Trypanosoma cruzi [14]): 19.8%
Myoblasts with parasites (Trypanosoma cruzi [15]): 31.5%
Myoblasts with parasites (Trypanosoma cruzi [16]): 16.3%
Myoblasts with parasites (Trypanosoma cruzi [17]): 17%
Myoblasts with parasites (Trypanosoma cruzi [18]): 8.3%
Myoblasts with parasites (Trypanosoma cruzi [19]): 24.8%
R (Trypanosoma cruzi [20]): 218%
R (Trypanosoma cruzi [21]): 98%
R (Trypanosoma cruzi [22]): 238%
R (Trypanosoma cruzi [23]): 124.5%
R (Trypanosoma cruzi [3]): 63.5%
R (Trypanosoma cruzi [4]): 578.5%
R (Trypanosoma cruzi [24]): 85%
R (Trypanosoma cruzi [25]): 59.3%
R (Trypanosoma cruzi [26]): 57%
R (Trypanosoma cruzi [5]): 91.8%
Myoblasts with parasites (Trypanosoma cruzi [6]): 19.3%
Myoblasts with parasites (Trypanosoma cruzi [7]): 21.5%
Myoblasts with parasites (Trypanosoma cruzi [27]): 15.5%
Myoblasts with parasites (Trypanosoma cruzi [28]): 12.5%
Myoblasts with parasites (Trypanosoma cruzi [8]): 15%
Myoblasts with parasites (Trypanosoma cruzi [9]): 27.5%
Myoblasts with parasites (Trypanosoma cruzi [29]): 38%
R (Trypanosoma cruzi [30]): 48%
R (Trypanosoma cruzi [31]): 270.5%
Myoblasts with parasites (Trypanosoma cruzi [32]): 22%
R (Trypanosoma cruzi [33]): 733.5%
R (Trypanosoma cruzi [34]): 85.5%
R (Trypanosoma cruzi [35]): 76.3%
R (Trypanosoma cruzi [36]): 28%
R (Trypanosoma cruzi [10]): 69.3%
Myoblasts with parasites (Trypanosoma cruzi [11]): 26%
IC50 (Trypanosoma cruzi [1]): 2.2 µM
Myoblasts with parasites (Trypanosoma cruzi [37]): 18.3%

Results, then the compound that gave them:

IC50 (Trypanosoma cruzi [1]): 230 µM
SMILES: C=CCOc1ccc(Oc2ccc([N+](=O)[O-])cc2)cc1

IC50 (Trypanosoma cruzi [1]): 121 µM
SMILES: c1ccc(COc2ccc(OCCOC3CCCCO3)cc2)cc1 (stereo not given)

IC50 (Trypanosoma cruzi [1]): 221 µM
SMILES: C=CCOc1ccc(Oc2ccccc2)cc1

IC50 (Trypanosoma cruzi [1]): 91 µM
SMILES: C=CCOc1ccc(Oc2ccccc2)cc1I

IC50 (Trypanosoma cruzi [1]): 143 µM
SMILES: Clc1cc(Oc2ccccc2)ccc1OCCOC1CCCCO1 (stereo not given)

IC50 (Trypanosoma cruzi [1]): > 250 µM
SMILES: C=CCOc1ccc(Oc2ccc(Cl)cc2)cc1

IC50 (Trypanosoma cruzi [1]): 96.1 µM
SMILES: C=CCSC(=S)OCCOc1ccc(Oc2ccccc2)cc1

IC50 (Trypanosoma cruzi [1]): 85 µM
SMILES: Brc1ccc(Oc2ccc(OCCOC3CCCCO3)cc2)cc1 (stereo not given)

IC50 (Trypanosoma cruzi [1]): 15.1 µM
SMILES: CCOC(=O)SCCOc1ccc(Oc2ccccc2)cc1

IC50 (Trypanosoma cruzi [1]): 324 µM
SMILES: C=CCOc1ccc(Sc2ccccc2)cc1

IC50 (Trypanosoma cruzi [1]): 282 µM
SMILES: C=CCOc1ccc(Cl)cc1Cl

IC50 (Trypanosoma cruzi [1]): 3.5 µM
SMILES: N#CSCCCOc1ccc(Oc2ccccc2)cc1

IC50 (Trypanosoma cruzi [1]): 93 µM
SMILES: Clc1ccc(OCCOC2CCCCO2)c(Cl)c1 (stereo not given)
